Structures are written as SMILES. Calls of active or inactive are those of the source. No cut-off for these calls is given here. Some results are limits rather than exact numbers.

Experiment [1] concerns the target T1, 17-beta-hydroxysteroid dehydrogenase type 1 (Homo sapiens) (UniProt P14061).
T1 sequence (whole entry): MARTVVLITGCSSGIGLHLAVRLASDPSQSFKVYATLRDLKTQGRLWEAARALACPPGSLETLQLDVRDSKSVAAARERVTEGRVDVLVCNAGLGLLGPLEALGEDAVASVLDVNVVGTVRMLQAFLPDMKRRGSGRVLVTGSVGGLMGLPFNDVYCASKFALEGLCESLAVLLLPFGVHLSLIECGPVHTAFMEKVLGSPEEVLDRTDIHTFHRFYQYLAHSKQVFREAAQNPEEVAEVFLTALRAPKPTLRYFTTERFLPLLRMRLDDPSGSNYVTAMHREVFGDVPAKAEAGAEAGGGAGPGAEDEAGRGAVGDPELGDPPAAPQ
The experiment is described as follows: Inhibition of human recombinant 17beta-HSD1 expressed in HEK293 cell lysate assessed as conversion of radiolabeled estrone to estradiol at 20 uM. The class given is cell-free. Set-up: scale not given: the % may be the effect or the level left. An outline of the steps:
(§1)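 HEK-293 cells transiently transfected with human 17β-HSD1 by calcium phosphate were harvested 48 h later, and the pellets were frozen at -70 °C. Pellets were resuspended in 50 mM potassium phosphate, 20% glycerol and 1 mM EDTA. Conversion of 200 nM radiolabeled estrone to estradiol was measured immediately with 500 µM NADPH. […] DMSO was ≤0.1%. Values are mean ± SD from three independent experiments.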

The target in experiment [2] is T2, 17-beta-hydroxysteroid dehydrogenase type 1 (Homo sapiens, UniProt P14061).
T2 sequence (P14061 whole entry): T1 sequence (whole entry)
The experiment is described as follows: Inhibition of human recombinant 17beta-HSD1 expressed in HEK293 cell lysate assessed as conversion of radiolabeled estrone to estradiol. The class given is cell-free. In outline:
as §1

Experiment [3] has as its target T3, 17-beta-hydroxysteroid dehydrogenase type 2 (Homo sapiens) (UniProt P37059).
T3 sequence (whole entry): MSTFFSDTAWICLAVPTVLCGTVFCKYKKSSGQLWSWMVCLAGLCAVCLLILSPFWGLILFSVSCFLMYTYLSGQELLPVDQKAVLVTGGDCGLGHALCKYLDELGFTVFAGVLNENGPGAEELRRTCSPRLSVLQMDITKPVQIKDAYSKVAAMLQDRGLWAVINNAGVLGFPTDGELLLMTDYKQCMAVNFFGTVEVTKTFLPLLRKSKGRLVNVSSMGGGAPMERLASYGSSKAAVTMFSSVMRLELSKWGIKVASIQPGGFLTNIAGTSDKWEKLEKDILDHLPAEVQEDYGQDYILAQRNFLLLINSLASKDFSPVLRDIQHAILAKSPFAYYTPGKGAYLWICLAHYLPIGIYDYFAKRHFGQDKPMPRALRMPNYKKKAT
In words: Inhibition of human recombinant 17beta-HSD2 expressed in HEK293 cell lysate assessed as conversion of radiolabeled estrone to estradiol at 40 uM. The class given is cell-free. Also on record: scale not given: the % may be the effect or the level left.

In experiment [4] the target is T4, 17-beta-hydroxysteroid dehydrogenase type 2 (Homo sapiens, UniProt P37059).
T4 sequence (P37059 whole entry): T3 sequence (whole entry)
The experiment is described as follows: Inhibition of human recombinant 17beta-HSD2 expressed in HEK293 cell lysate assessed as conversion of radiolabeled estrone to estradiol. It is filed as cell-free.

The target of experiment [5] is T3, 17-beta-hydroxysteroid dehydrogenase type 2 (Homo sapiens). The experiment is described as follows: Inhibition of human recombinant 17beta-HSD2 expressed in HEK293 cell lysate assessed as conversion of radiolabeled estrone to estradiol at 20 uM. It is filed as cell-free. Set-up: scale not given: the % may be the effect or the level left.
The target in experiment [6] is T5, 17-beta-hydroxysteroid dehydrogenase type 3 (Homo sapiens) (UniProt P37058).
T5 sequence (whole entry): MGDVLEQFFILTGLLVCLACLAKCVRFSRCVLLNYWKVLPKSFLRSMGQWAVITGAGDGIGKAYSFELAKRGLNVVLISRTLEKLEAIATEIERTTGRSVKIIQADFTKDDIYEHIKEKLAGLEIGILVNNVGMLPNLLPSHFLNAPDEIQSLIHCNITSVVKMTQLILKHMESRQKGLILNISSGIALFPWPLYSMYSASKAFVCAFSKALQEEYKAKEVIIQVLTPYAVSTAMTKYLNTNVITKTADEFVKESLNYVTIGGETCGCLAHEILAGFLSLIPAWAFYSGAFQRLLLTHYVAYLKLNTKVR
The experiment is described as follows: Inhibition of human recombinant 17beta-HSD3 expressed in intact HEK293 cells assessed as conversion of androstenedione to testosterone at 20 uM. It is filed as cell-based. Set-up: scale not given: the % may be the effect or the level left. An outline of the steps: (§2)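 17β-HSD3 or 17β-HSD5 was transiently expressed in HEK-293 cells. Conversion of androstenedione to testosterone was measured in intact cells without added cofactor. Compounds were tested at 20 µM, with final DMSO ≤0.1%. Values are mean ± SD from three independent experiments.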

The target in experiment [7] is T6, Aldo-keto reductase family 1 member C3 (Homo sapiens) (UniProt P42330).
T6 sequence (whole entry): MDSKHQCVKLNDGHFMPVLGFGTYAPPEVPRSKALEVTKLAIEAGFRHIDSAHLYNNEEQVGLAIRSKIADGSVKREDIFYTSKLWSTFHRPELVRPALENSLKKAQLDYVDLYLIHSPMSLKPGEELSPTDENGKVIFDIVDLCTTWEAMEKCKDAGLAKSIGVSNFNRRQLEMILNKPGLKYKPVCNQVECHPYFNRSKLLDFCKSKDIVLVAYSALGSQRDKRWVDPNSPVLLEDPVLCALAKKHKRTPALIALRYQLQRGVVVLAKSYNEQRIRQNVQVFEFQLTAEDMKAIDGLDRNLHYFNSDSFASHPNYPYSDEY
In words: Inhibition of human recombinant 17beta-HSD5 expressed in intact HEK293 cells assessed as conversion of androstenedione to testosterone at 20 uM after 24 hrs. The class given is cell-based. Set-up: scale not given: the % may be the effect or the level left. In outline: as §2

Experiment [8] has as its target 11-beta-hydroxysteroid dehydrogenase 1 (Homo sapiens, UniProt P28845). In words: Inhibition of human recombinant 11beta-HSD1 expressed in HEK293 cell lysate assessed as conversion of radiolabeled estrone to estradiol at 20 uM. Also on record: scale not given: the % may be the effect or the level left. It is filed as cell-free.

11-beta-hydroxysteroid dehydrogenase 1, sequence (P28845 whole entry, looked up): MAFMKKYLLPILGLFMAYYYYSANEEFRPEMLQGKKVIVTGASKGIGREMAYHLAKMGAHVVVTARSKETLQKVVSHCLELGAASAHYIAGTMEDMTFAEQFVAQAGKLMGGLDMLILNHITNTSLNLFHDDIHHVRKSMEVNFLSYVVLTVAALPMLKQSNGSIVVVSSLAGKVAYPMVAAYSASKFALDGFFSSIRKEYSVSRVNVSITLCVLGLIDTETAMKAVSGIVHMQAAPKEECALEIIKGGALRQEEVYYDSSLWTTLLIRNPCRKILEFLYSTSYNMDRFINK

Turning to `O=c1cc(-c2ccc(O)cc2)oc2cc(O)cc(O)c12` [APIGENIN], the values for the Activity in experiment [1] and in experiment [3] were 10% and 25.2%, respectively. The IC50 – broadly, the point on the concentration scale where inhibition reaches its midpoint – is 0.71 µM in experiment [2] and over 20 µM in experiment [4].
Take `CCOP(=O)(Nc1ccc2c(c1)Cc1c-2cc(Cl)c(NC(C)=O)c1Cl)OCC`: the Activity is 90% in experiment [1]; 79% in experiment [5]; 86% in experiment [6]; 84% in experiment [7]; 87% in experiment [8].
As to `COc1c2c(cc3c1C1Oc4c(ccc(O)c4CC=C(C)C)C1CO3)OC(C)(C)C=C2` (configuration not stated), the Activity was determined as 54% in experiment [1], 86% in experiment [5], 55% in experiment [6] and 96% in experiment [8]. Besides, in experiment [2], the IC50 was 19 µM. Besides, the outcome in experiment [7] was inactive.
Take `O=c1cc(-c2ccccc2)oc2ccccc12`: the Activity in experiment [1] came to 94%; in experiment [3], 63.9%.
The like results for `O=C1CC(c2ccccc2)Oc2ccccc21` (configuration not stated) were, in that order, 110% and 70.7%.
Regarding `O=c1c(O)c(-c2ccc(O)c(O)c2)oc2cc(O)cc(O)c12` [QUERCETIN], the Activity in experiment [1] turned out to be 65%; in experiment [3], 6.07%. Also, the half-maximal inhibitory concentration (IC50) in experiment [4] stood at 1.54 µM.
Regarding `O=C1CC(c2ccc(O)cc2)Oc2ccccc21` (configuration not stated), the Activity in experiment [1] came to 99%; in experiment [3], 63.6%.
The like results for `Cc1cc2c(C(C)C)c(O)c(O)c(C=O)c2c(O)c1-c1c(C)cc2c(C(C)C)c(O)c(O)c(C=O)c2c1O` were, in that order, 60% and 64.8%.
Consider `CCCCC(=O)Nc1sc2c(c1C(=O)OCC)CCC(/C=N/O)=C2Cl`, for which the Activity was 76% in experiment [1], 48% in experiment [5], 89% in experiment [6] and 106% in experiment [8]. The outcome in experiment [7] was inactive.
With `O=c1c(-c2ccc(O)cc2)coc2cc(O)cc(O)c12` [GENISTEIN], the results for the Activity in experiment [1] and in experiment [3] were 17% and 15.7%, respectively. Moreover, the half-maximal inhibitory concentration (IC50) in experiment [2] was 2.21 µM.
On to `O=c1cc(-c2ccccc2)oc2cc(O)ccc12` [7-HYDROXYFLAVONE], for which the Activity in experiment [1] amounted to 16%; in experiment [3], 23.1%. The IC50 in experiment [2] is 5.25 µM; in experiment [4], over 20 µM.
Regarding `Cc1cc(/C=N/NC(=O)C(O)(c2ccccc2)c2ccccc2)c(C)n1-c1ccc(O)cc1`, the Activity in experiment [1] was 73%; in experiment [5], 113%; in experiment [6], 76%; in experiment [8], 90%. Besides, in experiment [7], the result was inactive.
Consider `Cc1c(/C=N/N=C2\CC[C@H]3[C@@H]4CCc5cc(O)ccc5[C@H]4CC[C@]23C)cnn1C`, for which the Activity in experiment [1] came to 34%; in experiment [5], 63%; in experiment [6] it was 75%; in experiment [8], 81%. The IC50 in experiment [2] amounted to 33 µM. For the same compound, the outcome in experiment [7] was inactive.
Take `CC1(C)[C@@H](O)CC[C@]2(C)[C@H]3C(=O)C=C4[C@@H]5C[C@@](C)(C(=O)O)CC[C@]5(C)CC[C@@]4(C)[C@]3(C)CC[C@@H]12`: the figures for the Activity in experiment [1] and in experiment [3] were 53% and 24.5%, respectively.
`COc1ccc(-c2coc3cc(O)cc(O)c3c2=O)cc1` [BIOCHANIN]: the Activity turned out to be 45% in experiment [1] and 10.1% in experiment [3]. Moreover, the 50% inhibitory concentration (IC50) in experiment [4] turned out to be 9.9 µM.
In the case of `O=C1C[C@@H](c2ccc(O)cc2)Oc2cc(O)cc(O)c21` [NARINGENIN], the Activity in experiment [1] came out at 17.2%; in experiment [3] it was 12.6%. Also, the IC50 in experiment [2] was determined as 4.96 µM; in experiment [4], 14.4 µM.
With `Cc1cc(-c2ccc(NS(=O)(=O)c3ccccc3)c(C)c2)ccc1NS(=O)(=O)c1ccccc1`, the Activity in experiment [1] came to 64%; in experiment [5] it was 56%; in experiment [6] it was 92%; in experiment [8] it was 101%. Further, the outcome in experiment [7] was inactive.
Turning to `O=C1CC(c2ccccc2)Oc2ccc(O)cc21` (configuration not stated), the results for the Activity in experiment [1] and in experiment [3] were 102% and 42.5%, respectively.
The like results for `COc1ccc([C@@H]2CC(=O)c3c(O)cc(O)cc3O2)cc1O` were, in that order, 44% and 36.4%.
As for `O=c1c(O)c(-c2ccc(O)cc2)oc2cc(O)cc(O)c12` [KAEMPFEROL], the Activity was 13% in experiment [1] and 4.83% in experiment [3]. Besides, the figures for the 50% inhibitory concentration (IC50) in experiment [2] and in experiment [4] were 1.05 µM and 0.36 µM, respectively.
Take `O=S1OCC2C(CO1)C1(Cl)C(Cl)=C(Cl)C2(Cl)C1(Cl)Cl` (configuration not stated) [ENDOSULFAN]: the Activity in experiment [1] came out at 25%; in experiment [3], 51.1%. Further, in experiment [2], the concentration for half-maximal inhibition (IC50) was 48.2 µM.
`COC(C(=O)Nc1ccc(-c2ccc(NC(=O)C(OC)c3ccccc3)c(C)c2)cc1C)c1ccccc1` (configuration not stated): the Activity in experiment [1] amounted to 84%; in experiment [5], 59%; in experiment [6], 96%; in experiment [8], 110%. For the same compound, the result in experiment [7] was inactive.
Turning to `CCOc1cc(/C=N/NC(=O)c2ccccn2)c(Br)c(Br)c1O`, the Activity in experiment [1] is 88%; in experiment [5], 55%; in experiment [6] it was 95%; in experiment [8], 68%. In experiment [7], the outcome was inactive.
Consider `C[C@]12CC[C@@H]3c4ccc(O)cc4CC[C@H]3[C@@H]1C[C@H](CCCCCCCCC(=O)OC[C@H]1O[C@@H](n3cnc4c(N)ncnc43)[C@H](O)[C@@H]1O)[C@@H]2O`, for which, in experiment [2], the Ki (as a rule, a dissociation constant, usually derived from enzyme kinetics or from competition with a known ligand) was found to be 0.003 µM.
Regarding `O=C1CC(c2ccccc2O)Oc2ccccc21` (configuration not stated), the Activity turned out to be 95% in experiment [1] and 50.7% in experiment [3].
The like results for `O=c1c(-c2ccc(O)cc2)coc2cc(O)ccc12` were, in that order, 35% and 58.3%.
Consider `O=S(=O)(Nc1ccccc1)c1ccc2c(c1)Cc1cc(S(=O)(=O)Nc3ccccc3)ccc1-2`, for which the Activity in experiment [1] is 75%; in experiment [5], 76%; in experiment [6] it was 80%; in experiment [8] it was 56%. The result in experiment [7] was inactive.
In the case of `O=c1cc(-c2ccccc2)oc2cc(O)cc(O)c12`, the Activity in experiment [1] is 34%; in experiment [3] it was 32.8%.
For `Cc1cc(OCCOc2ccc(N)cc2)ccc1N1C(N)=NC(N)=NC1(C)C`, the Activity in experiment [1] stood at 84%; in experiment [5], 59%; in experiment [6] it was 99%; in experiment [8], 99%. The result in experiment [7] was inactive.
Regarding `CCCCN(C)C(=O)CCCCCS[C@@H]1C[C@@H]2[C@H](CC[C@]3(C)[C@@H](O)CC[C@@H]23)c2ccc(O)cc21`, the IC50 in experiment [2] stood at 0.17 µM.

(Values after ChEMBL document CHEMBL1157467, “Discovery of nonsteroidal 17beta-hydroxysteroid dehydrogenase 1 inhibitors by pharmacophore-based screening of virtual compound libraries” (J Med Chem, 2008).)
